Values after ≈ are worked out from the molar mass of the structure shown.
Tests used:
Hepatitis C virus [1] = test: Inhibition of Hepatitis C virus genotype 1b NS3/4A protease; set-up: species or system Hepatitis C virus subtype 1b
[2] = Thermodynamic solubility of the compound at pH 7.3; assay type: physicochemical; settings: buffer, read-out: Therm_solubility
[3] = Permeability from apical to basolateral side in human Caco2 cells; assay type: ADME, cell-based; settings: Caco-2, read-out: permeability
Hepatitis C virus [4] = test: Antiviral activity against Hepatitis C virus genotype 1b infected in human Huh cells by luciferase reporter gene based replicon assay; assay type: functional, organism-based, Hepacivirus hominis
How it was run: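 EC50 from a cell-based assay in Huh-luc cells carrying a subgenomic HCV genotype 1b replicon, with luciferase reporter read-out.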

[5] = Thermodynamic solubility of the compound at pH 2.2; assay type: physicochemical; settings: buffer; for solubility thermodynamic: read-out: Therm_solubility
[6] = Permeability from basolateral to apical side in human Caco2 cells; assay type: ADME, cell-based; settings: Caco-2, read-out: permeability

SMILES	IC50 (Hepatitis C virus [1]) [nM]	solubility thermodynamic [2] [µM]	Papp A→B [3] [×10⁻⁶ cm/s]	EC50 (Hepatitis C virus [4]) [nM]	Therm_solubility [5]	Papp B→A [6] [×10⁻⁶ cm/s]	solubility thermodynamic [5] [µM]
CC[C@@H]1C[C@]1(NC(=O)[C@@H]1C[C@@H](Oc2cc(-c3csc(NC(C)C)n3)nc3c(Cl)c(OC)ccc23)CN1C(=O)[C@@H](NC(=O)O[C@@H]1C[C@@H]2C[C@@H]2C1)C(C)(C)C)C(=O)O	1.4	72 (≈ 58.4 µg/mL)	7.3	9	Insoluble(BLD)	25	
CC[C@@H]1C[C@]1(NC(=O)[C@@H]1C[C@@H](Oc2cc(-c3csc(NC(C)C)n3)nc3c(Cl)c(OC)ccc23)CN1C(=O)[C@@H](NC(=O)O[C@H]1C[C@@H]2[C@H](C1)C2(F)F)C(C)(C)C)C(=O)O	2.6	57 (≈ 48.3 µg/mL)	4.5	5		18	20 (≈ 16.9 µg/mL)
CC[C@@H]1C[C@]1(NC(=O)[C@@H]1C[C@@H](Oc2cc(-c3csc(NC(C)C)n3)nc3c(Cl)c(OC)ccc23)CN1C(=O)[C@@H](NC(=O)O[C@@H]1C[C@@H]2[C@H](C1)C2(F)F)C(C)(C)C)C(=O)O	5	9 (≈ 7.63 µg/mL)	6.8	115		49	< 6
